One data set deals with T1, σ2 receptor (Rattus norvegicus, UniProt Q5U3Y7).
T1 sequence (Q5U3Y7 1-176): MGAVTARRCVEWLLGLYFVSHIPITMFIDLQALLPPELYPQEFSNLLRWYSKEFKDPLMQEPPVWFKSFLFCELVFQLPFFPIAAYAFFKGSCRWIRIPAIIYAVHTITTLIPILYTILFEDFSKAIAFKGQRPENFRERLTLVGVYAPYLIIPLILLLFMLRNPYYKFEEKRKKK
In words: In vitro σ2 binding assay. The note with it: for Ki σ2: rat liver membrane homogenates, 3 nM [^3H]DTG, 1 μM dextrallorphan; for fold reduction in σ2 affinity: compared with 3a. Summed up: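 Rat liver membrane homogenate (150–200 µg protein) incubated with 3 nM [3H]DTG (39.4 Ci/mmol) plus 1 µM dextrallorphan to mask σ1 sites, with test compound from 10-4 to 10-12 M. Conditions as for σ1: 50 mM Tris-HCl pH 8.0, 25 °C, 120 min, then filtration. […] IC50 by curve fitting, converted to Ki by Cheng-Prusoff.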

Data set [1] concerns the target σ1 receptor (Cavia porcellus, UniProt Q60492). Kind of data set: In vitro σ1 binding assay. Also on record: species or system guinea pig. Particulars: for Ki σ1: guinea pig brain membrane homogenates; for fold reduction in σ1 affinity: compared with 3a. The essentials:
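Guinea pig brain membrane homogenate (300–500 µg protein) incubated with 3 nM [3H]-(+)-pentazocine (51.7 Ci/mmol) and test compound (10-4 to 10-12 M) in 50 mM Tris-HCl pH 8.0, 25 °C, 120 min. Stopped with ice-cold 10 mM Tris-HCl pH 8.0, filtered on PEI-soaked glass fibre filters, washed twice. […] IC50 by iterative curve fitting; Ki by Cheng-Prusoff. Protein by Lowry.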

Data set [2] can be described thus: Mouse liver microsomal assay. The format is in vitro ADME. The note with it: liver microsomes. The essentials: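 Mouse liver microsomes (20 mg/mL stock) diluted in 0.1 M phosphate buffer containing 3.3 mM MgCl2. Test compound added from a 100 µM stock, with verapamil as positive control. Intact test compound quantified over time by LC-MS/MS, and metabolic degradation half-life derived from its disappearance.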

Data set [3] has as its system σ1 receptor. Particulars: ref [10]; cited from earlier work.
The subject of another data set is PC-3 prostate tumors. Particulars: mice bearing PC-3 prostate tumors; ref [30]; cited from earlier work.

pKi: −log10 of the molar value.

The pKi is −log10 of the Ki, conventionally taken in molar units. Higher therefore signals a small Ki. As usually defined, the half-life is the time needed for the level to fall by half in the phase considered. Low values mean fast loss, high ones slow loss.

Chain of σ1 receptor (Cavia porcellus, UniProt Q60492) (Q60492 whole entry): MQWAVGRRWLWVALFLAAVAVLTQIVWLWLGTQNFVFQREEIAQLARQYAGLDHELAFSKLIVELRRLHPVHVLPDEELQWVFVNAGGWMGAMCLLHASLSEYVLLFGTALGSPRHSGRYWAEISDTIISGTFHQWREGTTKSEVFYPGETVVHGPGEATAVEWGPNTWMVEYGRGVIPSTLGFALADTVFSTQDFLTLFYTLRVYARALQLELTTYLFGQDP

With `O=C(NCCN1CCCCC1)c1cc(Br)ccc1O` [Compound 2, 5-Bromo-2-hydroxy-N-{2-(piperidin-1-yl)ethyl}benzamide], at σ2 receptor, the “Ki σ2” value was “devoid of σ receptor binding affinity”. In addition, the “Ki σ1” value at σ1 receptor [1] (3 nM [^3H]-(+)-pentazocine) was “devoid of σ receptor binding affinity”.

On to `O=C(NCCN1CCCCC1)c1cc(Br)ccc1OCCF` [Compound 3a, 5-Bromo-2-(2-fluoroethoxy)-N-{2-(piperidin-1-yl)ethyl}benzamide], for which, at σ1 receptor [1] (Ki σ1, guinea pig brain membrane homogenates, 3 nM [^3H]-(+)-pentazocine), the negative logarithm of the Ki (pKi) is 8.20. Besides, the half-life at 1 μM in data set [2] was 5.94 min.

Consider `O=C(NCCN1CCCCC1)c1cc(Br)ccc1OCCCF` [Compound 3b, 5-Bromo-2-(3-fluoropropoxy)-N-{2-(piperidin-1-yl)ethyl}benzamide], for which, on σ2 receptor, the “fold reduction in σ2 affinity” value is given as 9 fold. For the same molecule, the “fold reduction in σ1 affinity” value on σ1 receptor [1] came to 9 fold.

With `O=C(NCCN1CCCCC1)c1ccc(I)cc1` [Compound 4-IPAB], the σ1 affinity result in the data set with σ1 receptor [3] is “nanomolar”.

Regarding `O=C(NCCN1CCCCC1)c1ccc(O)c(Br)c1` [Compound 6, 3-Bromo-4-hydroxy-N-{2-(piperidin-1-yl)ethyl}benzamide], the “Ki σ2” value at σ2 receptor is given as “devoid of σ receptor binding affinity”. Moreover, the “Ki σ1” value on σ1 receptor [1] (3 nM [^3H]-(+)-pentazocine) is on record as “devoid of σ receptor binding affinity”.

In the case of `O=C(NCCN1CCCCC1)c1ccc(OCCF)c(Br)c1` [Compound 7a, 3-Bromo-4-(2-fluoroethoxy)-N-{2-(piperidin-1-yl)-ethyl}benzamide], the “fold reduction in σ2 affinity” value on σ2 receptor was determined as 4 fold. Besides, the “fold reduction in σ1 affinity” value at σ1 receptor [1] turned out to be 6 fold.

As to `COc1ccc(C(=O)NCCN2CCCCC2)cc1I` [PIMBA], the σ1 affinity result in the data set with σ1 receptor [3] is listed as “nanomolar”.

With `[11CH3]Oc1cccc2c1CCCC2CCCN1CCN(C2CCCCC2)CC1` (stereo not shown) [[^11C]PB28], in the data set on PC-3 prostate tumors, the tumor uptake entry is on record as “poor tumor uptake”.

These data come from publication PMC5490379 (Molecular pharmaceutics, 2017).
